# PMI act satM6P = human PMI activators, high substrate, primary screen, biochemical, fluorescence intensity, near-saturating mannose 6-phosphate. Mannose-6-phosphate isomerase (Homo sapiens), P34949. activation factor at 20 µM. AID 1216, 2008. 190,000 tested, 0.34% active. coupled PMI enzyme assay, resazurin fluorescence, 20 min; stronger effect = higher value; 1 = untreated enzyme, 0 = substrate-free blank;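 active means activation factor of 2 or more at 20 µM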
# Target sequence (P34949 whole entry, looked up): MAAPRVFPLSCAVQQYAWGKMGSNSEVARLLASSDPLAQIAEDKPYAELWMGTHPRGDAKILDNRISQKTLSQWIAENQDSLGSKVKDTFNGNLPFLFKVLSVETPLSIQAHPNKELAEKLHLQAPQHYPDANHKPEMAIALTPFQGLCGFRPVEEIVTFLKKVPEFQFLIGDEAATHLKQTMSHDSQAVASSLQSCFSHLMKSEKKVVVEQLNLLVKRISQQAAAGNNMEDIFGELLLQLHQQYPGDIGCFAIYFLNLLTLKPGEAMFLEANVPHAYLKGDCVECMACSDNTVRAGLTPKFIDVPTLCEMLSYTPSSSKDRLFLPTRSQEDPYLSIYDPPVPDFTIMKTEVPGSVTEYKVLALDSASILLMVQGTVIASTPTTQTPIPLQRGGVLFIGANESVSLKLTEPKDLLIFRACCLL
#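 assay system = human phosphomannose isomerase with PGI, G6PDH, diaphorase coupling enzymes | quantity = 15 ng/mL PMI | incubation = enzyme reaction with compound 20 min at room temperature | medium = HEPES pH 7.4 buffer with MgCl2 and Tween-20 | compound dosing = one concentration, 20 µM, in 1% DMSO | measured by = Diaphorase-driven resazurin-to-resorufin fluorescence, excitation 544, emission 590 nm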
# L major viab = Leishmania major promastigote growth inhibition, primary screen | inhibition, % at 10 µM | 200,000 tested, 9% active | Leishmania major promastigotes, resazurin fluorescence viability; in the data active means inhibition above about 50%;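 further: promastigotes grown with compound for 44 hours at 28 °C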
# PMI act = activators of human PMI, primary screen, biochemical, fluorescence intensity, near-Km mannose 6-phosphate. activation factor at 20 µM. AID 1214, 2008. 190,000 tested, 0.005% active. purified human PMI, coupled resazurin fluorescence, 20 min; stronger effect = higher value; 1 = vehicle control, 0 substrate-free wells;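 active means activation factor of 2 or more at 20 µM, relative to plate controls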
# Diaph act CS = compounds boosting diaphorase resazurin reduction – biochemical, uHTS, resorufin fluorescence, counter-screen for diaphorase-coupled primary assays, primary screen | AID 1229, 2008 | activation factor at 20 µM | Diaphorase/resazurin coupled assay, 16 min; stronger effect = higher value; 1 = vehicle wells, 0 = NADH-free wells | 190,000 tested, 0.005% active;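 active means diaphorase activity raised at least twofold by the compound at 20 µM; inactive means activation factor below 2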
#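 Material: purified diaphorase enzyme from Clostridium kluyveri / Medium: HEPES pH 7.4 buffer with MgCl2 and Tween 20 / Schedule: enzyme reaction of 16 min at room temperature / Measured by: resorufin fluorescence, excitation 544 nm, emission 590 nm / Evaluation: rise in resorufin formation, marking diaphorase activation or chemical reduction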
# WT yeast gro inh = growth inhibition of WT strain, primary screen, mitochondrial fusion inhibitor project, WT and mutant strains, chemical genetic | inhibition, % at 10 µM | 190,000 tested, 2.1% active | mitochondrial fusion phenotypic screen | AID 1362, 2008; in the data active means inhibition above about 58%; tested in S. cerevisiae
# Starred values were filed as active, the others as inactive; / = no result given. The list is not random: actives were taken first. Their share in the collection is about 10%.
SMILES,PMI act satM6P,L major viab,PMI act,Diaph act CS,WT yeast gro inh
O=S(=O)(Nc1ccc(Cc2ccncc2)cc1)c1ccc(Cl)c(Cl)c1,0.9,74*,0.9,0.8,/
Cc1nc2ccccn2c1C(=O)CSc1cccc(Cl)c1,1.1,9,1.1,0.9,27
Cc1c(NC(=O)/C(C#N)=C/c2cccs2)c(=O)n(-c2ccccc2)n1C,0.9,67*,1,0.9,9
CCn1c2ccccc2c2cc(NC(=O)CSc3nnc(-c4cccc(OC)c4)n3N)ccc21,0.9,17,0.9,0.8,18
Brc1cccc2sc(N3CCCC3)nc12,0.9,-5,0.9,0.9,20
CCOC(=O)c1c(NC(=O)Cn2cnc([N+](=O)[O-])n2)sc2c1CCCC2,0.8,92*,0.8,0.9,7
COc1cc(CN(C(=S)NCC(=O)NC2CCCC2)C2CCCC2)cc(OC)c1OC,0.9,2,0.8,0.9,-15
O=C(CC(c1ccccc1)c1ccccc1O)NCc1ccccc1Cl (stereo not given),1,51*,0.9,1,29
Cc1ccc2nc(C3CCCN(C(=S)Nc4cccc(C)c4C)C3)[nH]c2c1 (stereo not given),0.9,82*,0.9,0.8,13
O=C(CCCc1nc(-c2ccccc2Cl)no1)N1CCOCC1,1,-10,1,1,0
COC(=O)c1ccc(CSc2nc3c(c(=O)n2-c2ccc(F)cc2)SCC3)o1,1,100*,1,0.8,10
O=C(NCc1ccco1)c1cccn2c(=O)c3cc4ccccc4cc3nc12,2.4*,14,2*,0.3,39
O=C(CSc1cccc(C(F)(F)F)c1)Nc1cc(S(=O)(=O)N2CCCC2)ccc1Cl,1,55*,0.9,0.9,24
O=C(NC1CCCCCC1)C(=S)NCc1ccccc1,1.1,-3,1,1.1,73*
O=P(c1ccccc1)(c1ccccc1)N(c1ccccc1)c1ccccc1,0.9,65*,0.9,0.9,2
COc1ccc(-n2nnc3c(SCC(=O)NCC4CCCO4)ncnc32)cc1 (stereo not given),1,75*,1,0.8,-9
CC(=O)c1cccc(NC(=O)c2ccc(-c3ccccc3[N+](=O)[O-])o2)c1,0.7,75*,0.9,0.8,15
COc1cc(/C(C)=N/NC(=O)CSc2nncn2C)ccc1OCc1ccccc1Cl,1,73*,1,0.9,-11
Cc1ccccc1CSCCNC(=S)Nc1ccccc1,1,29,1,0.9,71*
O=C(O)C1CCCCC1C(=O)NCCc1ccc(F)cc1 (stereo not given),1.1,-7,1,1,-7
O=C(NC1CCCC1)C(c1ccccc1)N(Cc1ccc2c(c1)OCO2)C(=O)Cc1cccs1 (stereo not given),1,82*,1,0.8,6
Cc1ccc(/C=N/N=C2/NC(=O)C(CC(=O)Nc3ccccc3)S2)o1 (stereo not given),0.9,1,1.1,1,4
CN1CCN(C(=O)C2=C[C@@H](c3ccccc3)C[C@@H](OCCCCO)O2)CC1,0.8,-3,0.8,0.8,0
CCC(=O)Nc1ccc(F)c(Cl)c1,1,4,1,1,-8
CCOC(=O)N1CCC(N2C(=O)c3ccccc3C2Nc2ccccc2)CC1 (stereo not given),1,1,1,0.9,18
SMILES,PMI act satM6P,L major viab,PMI act,Diaph act CS,WT yeast gro inh
Fc1cccc(Cn2cc(C(=S)N3CCOCC3)c3ccccc32)c1,1,17,0.9,0.8,25
COc1cc(/C=C2/OC(=O)c3cc([N+](=O)[O-])ccc32)cc(OC)c1OC,/,-6,/,/,/
CCOc1cccc(OCCCOc2ccccc2)c1,1,-4,1,1,4
Cn1c(SCc2ccc([N+](=O)[O-])cc2)nc2c(c1=O)SCC2,1,13,1.1,0.9,-4
O=C(NCC(=O)N(c1cccc(F)c1)C(C(=O)NC1CCCC1)c1cccnc1)c1cccs1 (stereo not given),1,-6,1,0.9,2
Clc1ccc(/C=N/N2CCN(Cc3ccccc3Cl)CC2)cc1,1,-1,1.1,0.9,66*
COc1cccc(-c2csc(N3CCN(CC(=O)NNC(=O)c4ccc(Br)cc4)CC3)n2)c1,0.8,-3,0.8,0.9,0
Cc1ccc(C(=O)N2CCOCC2)cc1S(=O)(=O)Nc1cccc(C)c1C,1.1,-4,1.1,0.9,2
CCCCN1CCc2c1nc1ccc(Br)cc1c2N,1,101*,1,0.9,13
CC(C)COc1ccc(CNC(=S)NCc2ccccc2)cc1,0.9,1,0.8,0.8,69*
O=C(OC(c1ccc(NS(=O)(=O)c2ccccc2)cc1)(C(F)(F)F)C(F)(F)F)c1ccccc1,0.9,100*,0.8,0.8,87*
O=C(C1CCCN(S(=O)(=O)c2cccc3nonc23)C1)N1CCN(c2ccccc2Cl)CC1 (stereo not given),0.8,11,0.9,0.7,8
COc1cc(CNCc2ccco2)ccc1OCc1ccccc1,1.1,100*,1.1,1,-11
O=C(CCc1ccccc1)Nc1cc(Cl)ccc1O,1,78*,0.9,0.9,20
Cc1[nH]c2ccccc2c1C(=O)COC(=O)c1c(-c2ccccc2Cl)noc1C,0.9,31,0.8,0.8,87*
CCOC(=O)N1CCC(NCCNC(=O)c2ccco2)CC1,0.9,-3,0.8,0.8,-23
CN(C)c1ccc(-n2cccc2/C=C/[N+](=O)[O-])cc1,0.8,97*,1.1,0.9,9
CSc1nc2c(cc1C#N)CCCCC2,1,8,1.1,0.9,11
CN(C)c1nc(NC(C)(C)C)nc(NC(C)(C)C)n1,1.1,60*,1.1,1,44
CCSC1=NCCN1C(=O)c1ccc(S(=O)(=O)N(C)C)cc1,0.9,-2,0.9,0.9,1
CCn1c(SCC(=O)NC2CCCc3ccccc32)nnc1-c1cccs1 (stereo not given),1,56*,1,0.9,32
COc1ccc(NC(=O)CC2C(=O)N(C)C(=S)N2Cc2cccs2)cc1 (stereo not given),1,54*,1,0.9,8
CN1CCN(c2ccc(C(=O)c3ccc(Br)cc3)cc2[N+](=O)[O-])CC1,1,98*,0.9,0.9,37
Fc1ccc(-n2nnc(-c3ccnc4ccccc34)n2)cc1,1.1,-5,1.1,1,8
Cc1ccc(C(=O)O/N=C/c2ccc3c(c2)OCO3)cc1,1,59*,1,1,19
CCS(=O)(=O)N1Cc2ccccc2CC1C(=O)Nc1nnc(SCc2c(Cl)cccc2Cl)s1 (stereo not given),0.9,81*,1,0.8,7
